Results taken from ChEMBL document CHEMBL5038602, “Potent Lys Patch-Containing Stapled Peptides Targeting PCSK9” (J Med Chem, 2021).
Calls of active or inactive are those of the source. The calls are words filed in the database; no cut-off is given here. Positions of bridges follow the written chain, without caps; N, C: chain ends. Non-standard residues stand in square brackets, D forms with d. Residues, ends and D or L forms follow the SMILES beside them. ξ: configuration not given here. S5 = C=CCCC[C@](C)(N)C(=O)O; Orn = NCCC[C@H](N)C(=O)O; ξK = NCCCCC(N)C(=O)O; ξA = CC(N)C(=O)O

Assays:
[1] = molecular target: T1, Proprotein convertase subtilisin/kexin type 9 (Homo sapiens, UniProt Q8NBP7); assay: Binding affinity to human PCSK9 by surface plasmon resonance
T1 sequence (Q8NBP7 31-152 limits assumed): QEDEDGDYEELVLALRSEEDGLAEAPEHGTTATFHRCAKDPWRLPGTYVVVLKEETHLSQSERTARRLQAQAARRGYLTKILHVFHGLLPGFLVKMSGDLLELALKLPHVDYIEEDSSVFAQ
T1 sequence (Q8NBP7 153-692 limits assumed): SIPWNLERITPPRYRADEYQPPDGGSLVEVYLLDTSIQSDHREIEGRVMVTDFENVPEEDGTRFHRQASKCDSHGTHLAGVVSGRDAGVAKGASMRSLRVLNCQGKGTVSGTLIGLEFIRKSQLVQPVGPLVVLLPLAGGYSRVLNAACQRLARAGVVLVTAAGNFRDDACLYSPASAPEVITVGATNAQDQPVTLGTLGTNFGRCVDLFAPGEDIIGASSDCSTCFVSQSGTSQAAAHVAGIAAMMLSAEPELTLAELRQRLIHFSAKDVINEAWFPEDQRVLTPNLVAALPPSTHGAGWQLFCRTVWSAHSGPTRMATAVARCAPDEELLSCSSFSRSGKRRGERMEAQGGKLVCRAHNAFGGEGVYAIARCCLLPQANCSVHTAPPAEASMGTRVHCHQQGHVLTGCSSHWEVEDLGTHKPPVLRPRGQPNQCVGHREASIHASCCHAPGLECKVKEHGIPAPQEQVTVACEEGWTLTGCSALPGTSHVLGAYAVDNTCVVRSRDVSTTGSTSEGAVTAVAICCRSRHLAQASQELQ
Outline: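 Recombinant human His-tagged PCSK9 (Gln31–Gln692, HEK293-expressed) at 14 µg/mL amine-coupled onto Ni-NTA chip, ~1000–4000 RU. Buffer 25 mM Tris-HCl, 5 mM CaCl2, 100 mM NaCl, 0.01% P20, pH 7.5, 5% DMSO in running buffer. 25°C. Double-referenced sensorgrams; KD from steady-state equilibrium responses fit to a 4-parameter model, or kinetics fit 1:1.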

[2] = tested on: HepG2; assay: Cytotoxicity against human HepG2 cells assessed as reduction in cell viability at 0.4 to 10 uM for 48 hrs by SRB assay; format: toxicity, cell-based; details: hepg2, 48 h, dose 0.4-10 µM
Outline: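 HepG2 cells seeded 2000/well 24 h before treatment. Compounds at 0.4, 1.1, 3.3 and 10 µM in DMEM, 48 h at 37°C. SRB staining 30 min at 37°C, dye dissolved in 10 mM Tris base, absorbance at 560 nm. Triplicate wells averaged and normalized to untreated cells.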

[3] = Effect on mast cell degranulation in human LAD2 cells assessed as CCL3 release measured after 2 hrs by Luminex bead based assay; format: functional
Outline: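 LAD2 human mast cells in StemPro 34 medium, 0.2×10^6 cells/well. Supernatant CCL3 quantified by Luminex magnetic bead kit.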

[4] = Reversal of LDL uptake in human HepG2 cells at 10 uM for 2 hrs preincubation with PCSK9 followed by LDL addition and measured after 4 hrs by fluorimetry method relative to control; format: functional; details: time 6 hrs
Outline: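 HepG2 cells seeded 40000/well, serum-starved 24 h in DMEM with 5% LPDS. Human His-PCSK9 (20–50 nM) preincubated 30–60 min at room temperature ± compounds (10 µM to 0.0001 µM, 0.1% DMSO). Cells then exposed 2 h at 37°C. LDL-BODIPY added to 10 µg/mL final for 4 h. Fluorescence read at ex 480/em 520 nm. Expressed as % maximal LDL-BODIPY incorporation; EC50 by non-linear fit.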

[5] = molecular target: T1, Proprotein convertase subtilisin/kexin type 9; assay: Binding affinity to human PCSK9

Kd [1] | Compound | Activity [2] | further results
133 nM | CC(=O)N[C@H](C(=O)N[C@H](C(=O)N[C@@H](Cc1ccccc1)C(=O)N[C@H](C(=O)N[C@@H](CO)C(=O)N[C@@H](Cc1c[nH]c2ccccc12)C(=O)N[C@H]1CCCCNC(=O)C[C@@H](C(=O)N[C@@H](Cc2c[nH]c3ccccc23)C(=O)N[C@H](C(=O)N[C@@H](CCCCN)C(=O)N[C@@H](CCCCN)C(=O)N[C@@H](C)C(=O)N[C@@H](CCCCN)C(=O)N[C@@H](CCCCN)C(=O)N[C@H](CCCCN)C(N)=O)C(C)C)NC(=O)[C@H](CC(C)C)NC(=O)[C@H](Cc2ccc(O)cc2)NC(=O)[C@H](CCC(=O)O)NC1=O)[C@@H](C)O)C(C)C)[C@@H](C)O | – | –
1100 nM | CC(=O)N[C@@H](Cc1cnc[nH]1)C(=O)N[C@H](C(=O)N[C@@H](Cc1ccccc1)C(=O)N[C@@H](CC(N)=O)C(=O)N[C@@H](CO)C(=O)N[C@@H](Cc1c[nH]c2ccccc12)C(=O)N[C@@H](CCC(=O)O)C(=O)N[C@@H](CCC(=O)O)C(=O)N[C@@H](Cc1ccc(O)cc1)C(=O)N[C@@H](CC(C)C)C(=O)N[C@@H](CC(=O)O)C(=O)N[C@@H](Cc1c[nH]c2ccccc12)C(=O)N[C@H](C(=O)NC(CCCCN)C(=O)NC(CCCCN)C(=O)NC(CCCCN)C(N)=O)C(C)C)C(C)C (some centres not stated) (Ac-HVFNSWEEYLDWV[ξK][ξK][ξK]-NH2) | Non-Toxic | –
5300 nM | CC(=O)N[C@@H](Cc1cnc[nH]1)C(=O)N[C@H](C(=O)N[C@@H](Cc1ccccc1)C(=O)N[C@@H](CC(N)=O)C(=O)N[C@@H](CO)C(=O)N[C@@H](Cc1c[nH]c2ccccc12)C(=O)N[C@H]1CCCCNC(=O)C[C@@H](C(=O)N[C@@H](Cc2c[nH]c3ccccc23)C(=O)N[C@H](C(N)=O)C(C)C)NC(=O)[C@H](CC(C)C)NC(=O)[C@H](Cc2ccc(O)cc2)NC(=O)[C@H](CCC(=O)O)NC1=O)C(C)C (Ac-HVFNSWKEYLDWV-NH2; lactam 7-11) | Non-Toxic | –
19 nM | CC(=O)N[C@@H](Cc1cnc[nH]1)C(=O)N[C@H](C(=O)N[C@@H](Cc1ccccc1)C(=O)N[C@@H](CC(N)=O)C(=O)N[C@@H](CO)C(=O)N[C@@H](Cc1c[nH]c2ccccc12)C(=O)N[C@H]1CCCCNC(=O)C[C@@H](C(=O)N[C@@H](Cc2c[nH]c3ccccc23)C(=O)N[C@H](C(=O)N[C@@H](CCCCN)C(=O)N[C@@H](CCCCN)C(=O)N[C@@H](CCCCN)C(=O)N[C@@H](CCCCN)C(=O)N[C@@H](CCCCN)C(=O)N[C@@H](CCCCN)C(N)=O)C(C)C)NC(=O)[C@H](CC(C)C)NC(=O)[C@H](Cc2ccc(O)cc2)NC(=O)[C@H](CCC(=O)O)NC1=O)C(C)C (Ac-HVFNSWKEYLDWVKKKKKK-NH2; lactam 7-11) | Non-Toxic | –
757 nM | CC(=O)N[C@@H](Cc1cnc[nH]1)C(=O)N[C@H](C(=O)N[C@@H](Cc1ccccc1)C(=O)N[C@@H](CC(N)=O)C(=O)N[C@@H](CO)C(=O)N[C@@H](Cc1c[nH]c2ccccc12)C(=O)N[C@H]1CCCCNC(=O)C[C@@H](C(=O)N[C@@H](Cc2c[nH]c3ccccc23)C(=O)N[C@H](C(=O)NC(CCCCN)C(=O)NC(CCCCN)C(=O)NC(CCCCN)C(N)=O)C(C)C)NC(=O)[C@H](CC(C)C)NC(=O)[C@H](Cc2ccc(O)cc2)NC(=O)[C@H](CCC(=O)O)NC1=O)C(C)C (some centres not stated) (Ac-HVFNSWKEYLDWV[ξK][ξK][ξK]-NH2; lactam 7-11) | Non-Toxic | –
7 nM | CC(=O)N[C@@H](Cc1cnc[nH]1)C(=O)N[C@H](C(=O)N[C@@H](Cc1ccccc1)C(=O)N[C@@H](CCCNC(=N)N)C(=O)N[C@@H](CO)C(=O)N[C@@H](Cc1c[nH]c2ccccc12)C(=O)N[C@@]1(C)CCC/C=C\CCC[C@@](C)(C(=O)N[C@@H](Cc2c[nH]c3ccccc23)C(=O)N[C@H](C(=O)N[C@@H](CCCCN)C(=O)N[C@@H](CCCCN)C(=O)N[C@@H](CCCCN)C(=O)N[C@@H](CCCCN)C(=O)N[C@@H](CCCCN)C(=O)N[C@@H](CCCCN)C(N)=O)C(C)C)NC(=O)[C@H](CC(C)C)NC(=O)[C@H](Cc2ccc(O)cc2)NC(=O)[C@H](CCC(=O)O)NC1=O)C(C)C (Ac-HVFRSW[S5]EYL[S5]WVKKKKKK-NH2; staple (Z) 7-11) | Non-Toxic | –
1100 nM | CC(=O)N[C@@H](Cc1cnc[nH]1)C(=O)N[C@H](C(=O)N[C@@H](Cc1ccccc1)C(=O)N[C@@H](CCCN)C(=O)N[C@@H](CO)C(=O)N[C@@H](Cc1c[nH]c2ccccc12)C(=O)N[C@@H](CCC(=O)O)C(=O)N[C@@H](CCC(=O)O)C(=O)N[C@@H](Cc1ccc(O)cc1)C(=O)N[C@@H](CC(C)C)C(=O)N[C@@H](CC(=O)O)C(=O)N[C@@H](Cc1c[nH]c2ccccc12)C(=O)N[C@H](C(N)=O)C(C)C)C(C)C (Ac-HVF[Orn]SWEEYLDWV-NH2) | Non-Toxic | –
72.5 nM | CC(=O)N[C@H](C(=O)N[C@H](C(=O)N[C@@H](Cc1ccccc1)C(=O)N[C@H](C(=O)N[C@@H](CO)C(=O)N[C@@H](Cc1c[nH]c2ccccc12)C(=O)N[C@@H](CCC(=O)O)C(=O)N[C@@H](CCC(=O)O)C(=O)N[C@@H](Cc1ccc(O)cc1)C(=O)N[C@@H](CC(C)C)C(=O)NC(C)C(=O)N[C@@H](Cc1c[nH]c2ccccc12)C(=O)N[C@H](C(=O)N[C@@H](CCCCN)C(=O)N[C@@H](CCCCN)C(=O)N[C@@H](CCCCN)C(=O)N[C@@H](CCCCN)C(=O)N[C@@H](CCCCN)C(=O)N[C@@H](CCCCN)C(N)=O)C(C)C)[C@@H](C)O)C(C)C)[C@@H](C)O (some centres not stated) (Ac-TVFTSWEEYL[ξA]WVKKKKKK-NH2) | – | –
3900 nM | CC(=O)N[C@H](C(=O)N[C@H](C(=O)N[C@@H](Cc1ccccc1)C(=O)N[C@H](C(=O)N[C@@H](CO)C(=O)N[C@@H](Cc1c[nH]c2ccccc12)C(=O)N[C@H]1CCCCNC(=O)C[C@@H](C(=O)N[C@@H](Cc2c[nH]c3ccccc23)C(=O)N[C@H](C(N)=O)C(C)C)NC(=O)[C@H](CC(C)C)NC(=O)[C@H](Cc2ccc(O)cc2)NC(=O)[C@H](CCC(=O)O)NC1=O)[C@@H](C)O)C(C)C)[C@@H](C)O (Ac-TVFTSWKEYLDWV-NH2; lactam 7-11) | Non-Toxic | EC50 ([3]; Homo sapiens, LAD2, 2 h): > 5000 nM; Emax ([3]; time 2 hrs): 716.6 pg/mL; Activity [4]: 52%
1000 nM | CC(=O)N[C@H](C(=O)N[C@H](C(=O)N[C@@H](Cc1ccccc1)C(=O)N[C@H](C(=O)N[C@@H](CO)C(=O)N[C@@H](Cc1c[nH]c2ccccc12)C(=O)N[C@H]1CCCCNC(=O)C[C@@H](C(=O)N[C@@H](Cc2c[nH]c3ccccc23)C(=O)N[C@H](C(=O)N[C@@H](CCCCN)C(=O)N[C@@H](CCCCN)C(=O)N[C@@H](CCCCN)C(N)=O)C(C)C)NC(=O)[C@H](CC(C)C)NC(=O)[C@H](Cc2ccc(O)cc2)NC(=O)[C@H](CCC(=O)O)NC1=O)[C@@H](C)O)C(C)C)[C@@H](C)O (Ac-TVFTSWKEYLDWVKKK-NH2; lactam 7-11) | Non-Toxic | –
25 nM | CC(=O)N[C@H](C(=O)N[C@H](C(=O)N[C@@H](Cc1ccccc1)C(=O)N[C@H](C(=O)N[C@@H](CO)C(=O)N[C@@H](Cc1c[nH]c2ccccc12)C(=O)N[C@H]1CCCCNC(=O)C[C@@H](C(=O)N[C@@H](Cc2c[nH]c3ccccc23)C(=O)N[C@H](C(=O)N[C@@H](CCCCN)C(=O)N[C@@H](CCCCN)C(=O)N[C@@H](CCCCN)C(=O)N[C@@H](CCCCN)C(=O)N[C@@H](CCCCN)C(=O)N[C@@H](CCCCN)C(N)=O)C(C)C)NC(=O)[C@H](CC(C)C)NC(=O)[C@H](Cc2ccc(O)cc2)NC(=O)[C@H](CCC(=O)O)NC1=O)[C@@H](C)O)C(C)C)[C@@H](C)O (Ac-TVFTSWKEYLDWVKKKKKK-NH2; lactam 7-11) | Non-Toxic | –
6500 nM | CC(=O)N[C@H](C(=O)N[C@H](C(=O)N[C@@H](Cc1ccccc1)C(=O)N[C@H](C(=O)N[C@@H](CO)C(=O)N[C@@H](Cc1c[nH]c2ccccc12)C(=O)N[C@@]1(C)CCC/C=C\CCC[C@@](C)(C(=O)N[C@@H](Cc2c[nH]c3ccccc23)C(=O)N[C@H](C(N)=O)C(C)C)NC(=O)[C@H](CC(C)C)NC(=O)[C@H](Cc2ccc(O)cc2)NC(=O)[C@H](CCC(=O)O)NC1=O)[C@@H](C)O)C(C)C)[C@@H](C)O (Ac-TVFTSW[S5]EYL[S5]WV-NH2; staple (Z) 7-11) | Non-Toxic | Activity [4]: 42.7%
– | Ac-HVCNSWEEYLDWV-NH2 | Non-Toxic | Activity [1]: inactive
1200 nM | Ac-HVFKSWEEYLDWV-NH2 | Non-Toxic | –
3900 nM | Ac-HVFNSWEEYLDWV-NH2 | Non-Toxic | Activity [4]: 62.4%
865 nM | Ac-HVFRSWEEYLDWV-NH2 | Non-Toxic | –
– | Ac-TVATSWEEYLDWV-NH2 | – | Activity [1]: inactive
7000 nM | Ac-TVFTSWAEYLDWV-NH2 | Non-Toxic | –
– | Ac-TVFTSWEEALDWV-NH2 | Non-Toxic | –
8600 nM | Ac-TVFTSWEEYLAWV-NH2 | – | –
1600 nM | Ac-TVFTSWEEYLDWVKKK-NH2 | Non-Toxic | Kd [5]: 1600 nM; Activity [4]: 72.3%
424 nM | Ac-TVFTSWEEYLDWVKKKKKK-NH2 | Non-Toxic | Kd [5]: 424 nM
